Laboratory results taken from ChEMBL document CHEMBL1133099, “Structure-property model for membrane partitioning of oligopeptides” (J Med Chem, 2000).
Each block holds one molecule with its values, some of them ahead of it. Residues, ends and D or L forms follow the SMILES beside them.

How the values were obtained:
Format in all cases: physicochemical
[1] = pKa1 values were determined by potentiometric titrations.; conditions: read-out: pKa1
[2] = Distribution coefficient between n-octanol and hanks buffered saline solution
How it was run: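 Distribution between n-octanol and Hanks buffered saline at pH 7.4, measured by the shake-flask method.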

[3] = pKa2 values were determined by potentiometric titrations.; conditions: read-out: pKa2
[4] = Ionization constant (pKa1) values were determined by potentiometric titrations.; conditions: read-out: pKa1
[5] = Ionization constant (pKa2) values were determined by potentiometric titrations.; conditions: read-out: pKa2

SMILES: CC(=O)N[C@@H](Cc1ccc(O)cc1)C(=O)NCC(=O)NCC(=O)N[C@@H](CCC(N)=O)C(N)=O (Ac-YGGQ-NH2)
logD [2]: -2.59

SMILES: CC(=O)N[C@@H](Cc1ccccc1)C(=O)N[C@@H](CCC(N)=O)C(=O)N[C@@H](CCCCN)C(=O)N(C)[C@@H](CC(C)C)C(N)=O (HELM PEPTIDE1{[ac].F.Q.K.[meL].[am]}$$$$V2.0)
pKa [3]: 10.1

SMILES: CC(=O)NCC(=O)N[C@@H](CC(C)C)C(=O)N[C@@H](CC(=O)O)C(=O)N(C)[C@@H](Cc1ccccc1)C(N)=O (HELM PEPTIDE1{[ac].G.L.D.[meF].[am]}$$$$V2.0)
pKa [4]: 3.93

SMILES: CC(=O)N[C@@H](CCCCN)C(=O)N(C)CC(=O)N[C@@H](Cc1ccc(O)cc1)C(=O)N(C)[C@@H](CC(=O)O)C(N)=O (HELM PEPTIDE1{[ac].K.[Sar].Y.[meD].[am]}$$$$V2.0)
pKa [4]: 3.6 | pKa [5]: 9.69

SMILES: CC(=O)N[C@@H](CCCCN)C(=O)N(C)[C@@H](Cc1ccccc1)C(=O)NCC(=O)N(C)[C@@H](CC(C)C)C(N)=O (HELM PEPTIDE1{[ac].K.[meF].G.[meL].[am]}$$$$V2.0)
pKa [3]: 9.94 | logD [2]: -1.33

More lines, now with the values ahead:

pKa [1]: 3.97 | logD [2]: > -2.5
SMILES: CC(=O)N[C@@H](CC(=O)O)C(=O)N[C@@H](CCC(N)=O)C(=O)N[C@@H](CC(C)C)C(=O)N[C@@H](Cc1ccccc1)C(N)=O (Ac-DQLF-NH2)

logD [2]: 1.64
SMILES: CC(=O)N[C@@H](Cc1ccccc1)C(=O)N1CCC[C@H]1C(=O)N[C@@H](Cc1ccccc1)C(=O)N[C@@H](Cc1ccc(O)cc1)C(N)=O (Ac-FPFY-NH2)

logD [2]: 2.42
SMILES: CC(=O)N[C@@H](Cc1ccccc1)C(=O)N[C@@H](CC(C)C)C(=O)N[C@H](C(=O)N(C)[C@@H](CC(C)C)C(N)=O)C(C)C (HELM PEPTIDE1{[ac].F.L.V.[meL].[am]}$$$$V2.0)

logD [2]: 0.05
SMILES: CC(=O)NCC(=O)N(C)CC(=O)N[C@@H](CC(C)C)C(=O)N[C@@H](Cc1ccccc1)C(N)=O (HELM PEPTIDE1{[ac].G.[Sar].L.F.[am]}$$$$V2.0)

pKa [4]: 3.78 | pKa [5]: 10.3
SMILES: CC(=O)NCC(=O)N(C)[C@@H](Cc1ccccc1)C(=O)N[C@@H](CCCCN)C(=O)N[C@@H](CC(=O)O)C(N)=O (HELM PEPTIDE1{[ac].G.[meF].K.D.[am]}$$$$V2.0)

logD [2]: -1.51
SMILES: CC(=O)N[C@@H](CO)C(=O)N(C)[C@@H](Cc1ccccc1)C(=O)NCC(=O)NCC(N)=O (HELM PEPTIDE1{[ac].S.[meF].G.G.[am]}$$$$V2.0)
